Reference: ChEMBL document CHEMBL1134616, “Novel 7-oxyiminomethyl derivatives of camptothecin with potent in vitro and in vivo antitumor activity” (J Med Chem, 2001)

Assays:
[1] = test system: NCI-H460; experiment: Percentage of body weight loss in CD1 mice with human Non-Small-Cell tumor at a oral dose of 1 mg/kg; assay type: functional
How it was run: (§1)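 Nude athymic CD1 mice, 8–10 weeks old, bearing s.c. human lung tumor xenografts in both flanks. Given oral drug in 10 mL/kg on a q4dx4 schedule, beginning when tumors were visible but not measurable. Read-out is percent body weight loss after drug treatment.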

[2] = test system: NCI-H460; experiment: Percentage inhibition of tumor volume in treated versus control mice against human Non-Small-Cell tumor xenograft at a oral dose of 1 mg/kg; assay type: functional; details: Mus musculus
How it was run: (§2)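 Nude athymic CD1 mice, 8–10 weeks old, with human lung tumor fragments implanted s.c. in both flanks. Oral dosing in 10 mL/kg, q4dx4, started when tumors were visible but not measurable. Tumor volume = d²×D/2 from caliper diameters. Percent inhibition of treated versus control volume taken 7–10 days after the last dose. Volumes compared by Student's t test, P<0.05.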

[3] = test system: NCI-H460; experiment: Complete response in CD1 mice with human Non-Small-Cell tumor at a oral dose of 1 mg/kg; assay type: functional
How it was run: (§3)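 Nude athymic CD1 mice, 8–10 weeks old, carrying serially passaged human lung tumor fragments implanted s.c. in both flanks. Oral dosing in 10 mL/kg on a q4dx4 schedule, begun once tumors were visible but not yet measurable. Complete response means no detectable tumor for at least 10 days after the end of treatment.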

[4] = test system: NCI-H460; experiment: Log 10 cell kill induced by treatment in CD1 mice with human Non-Small-Cell tumor at a oral dose of 3 mg/kg; assay type: functional
How it was run: (§4)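 Nude athymic CD1 mice, 8–10 weeks, carrying s.c. human lung tumor fragments in both flanks. Given per os on a q4dx4 schedule at 10 mL/kg, starting when tumors were visible but not measurable. Volume = d²×D/2. Log10 cell kill = T−C/3.32 × tumor doubling time, where T and C are the days for treated and control tumors to reach a mean volume of 1000 mm³.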

[5] = test system: NCI-H460; experiment: Percentage of body weight loss in CD1 mice with human Non-Small-Cell tumor at a oral dose of 4 mg/kg
[6] = Percentage inhibition of tumor volume mice with lung carcinoma LX-1 at a oral dose of 3 mg/kg; assay type: functional; details: Mus musculus; how it was run: as §2
[7] = Complete response in mice with lung carcinoma LX-1 at a oral dose of 3 mg/kg; assay type: functional, Mus musculus; how it was run: as §3
[8] = Log 10 cell kill induced by treatment in CD1 mice with human Non-Small-Cell tumor at a oral dose of 2 mg/kg
[9] = test system: NCI-H460; experiment: Log 10 cell kill induced by treatment in CD1 mice with human Non-Small-Cell tumor at a oral dose of 2 mg/kg; assay type: functional; how it was run: as §4
[10] = test system: NCI-H460; experiment: Percentage inhibition of tumor volume in treated versus control mice against human Non-Small-Cell tumor xenograft at a oral dose of 3 mg/kg; assay type: functional; details: Mus musculus; how it was run: as §2
[11] = test system: NCI-H460; experiment: Percentage of body weight loss in CD1 mice with human Non-Small-Cell tumor at a oral dose of 2 mg/kg; assay type: functional; how it was run: as §1
[12] = Percentage of body weight loss in mice with lung carcinoma LX-1 at a oral dose of 3 mg/kg; assay type: functional, Mus musculus; how it was run: as §1
[13] = test system: NCI-H460; experiment: Log 10 cell kill induced by treatment iin CD1 mice with human Non-Small-Cell tumor at a oral dose of 1 mg/kg; assay type: functional; how it was run: as §4
[14] = Percentage inhibition of tumor volume in treated versus control mice against human Non-Small-Cell tumor xenograft at a oral dose of 4 mg/kg; assay type: functional; details: Mus musculus; how it was run: as §2
[15] = test system: NCI-H460; experiment: No. of dead mice/ total No. of mice with human Non-Small-Cell tumor at a oral dose of 3 mg/kg; assay type: ADME, organism-based; parameters: dose 3 mg/kg, route oral; details: in vivo
How it was run: (§5)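 Human lung tumor s.c. xenografts (fragments, both flanks) in nude athymic CD1 mice aged 8–10 weeks. Oral q4dx4 dosing at 10 mL/kg, begun when tumors were visible but not measurable. Toxicity is recorded as the number of dead mice over the total number of treated mice.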

[16] = Cytotoxicity against human non-small-cell lung carcinoma cell line H460 (NSCLC-H460); assay type: functional, cell-based
How it was run: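 Logarithmically growing cells were seeded in duplicate, exposed to drug for 1 h starting 24 h after seeding, and counted by Coulter counter 72 h after exposure. Drug was dissolved in DMSO before dilution. The IC50 is the concentration giving a 50% decrease in growth relative to untreated control.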

[17] = No. of dead mice/ total No. of mice in mice with lung carcinoma LX-1 at a oral dose of 3 mg/kg; assay type: ADME, organism-based; parameters: dose 3 mg/kg, route oral; details: mouse, in vivo; how it was run: as §5
[18] = Percentage of body weight loss in CD1 mice with human Non-Small-Cell tumor at a oral dose of 4 mg/kg; assay type: functional, Mus musculus; how it was run: as §1
[19] = test system: NCI-H460; experiment: Percentage inhibition of tumor volume in treated versus control mice against human Non-Small-Cell tumor xenograft at a oral dose of 2 mg/kg; assay type: functional; details: Mus musculus; how it was run: as §2
[20] = test system: NCI-H460; experiment: Complete response in CD1 mice with human Non-Small-Cell tumor at a oral dose of 2 mg/kg; assay type: functional; how it was run: as §3
[21] = test system: NCI-H460; experiment: No. of dead mice/ total No. of mice with human Non-Small-Cell tumor at a oral dose of 2 mg/kg; assay type: ADME, organism-based; parameters: dose 2 mg/kg, route oral; details: in vivo; how it was run: as §5
[22] = Log 10 cell kill induced by treatment in mice with lung carcinoma LX-1 at a oral dose of 3 mg/kg; assay type: functional, Mus musculus; how it was run: as §4
[23] = test system: NCI-H460; experiment: Complete response in CD1 mice with human Non-Small-Cell tumor at a oral dose of 3 mg/kg; assay type: functional; how it was run: as §3
[24] = Complete response in CD1 mice with human Non-Small-Cell tumor at a oral dose of 4 mg/kg; assay type: functional, Mus musculus; how it was run: as §3
[25] = test system: NCI-H460; experiment: No. of dead mice/ total No. of mice in CD1 mice with human Non-Small-Cell tumor at a oral dose of 1 mg/kg; assay type: ADME, organism-based; parameters: dose 1 mg/kg, route oral; details: in vivo; how it was run: as §5

`CC[C@@]1(O)C(=O)OCc2c1cc1n(c2=O)Cc2c-1nc1ccccc1c2/C=N/OC(C)(C)C` [GIMATECAN] gave a BWL [1] of 0%, an inhibition in vivo at 1 mg/kg [2] of 90% and a CR [3] of 0. It also gave an LCK [4] of 2.5, a BWL [5] of 23% and an inhibition in vivo at 3 mg/kg [6] of 100%. The CR [7] was 8, the LCK [8] was 2.4 and the LCK [9] was 2.4. It also gave an inhibition in vivo at 3 mg/kg [10] of 100%, a BWL [11] of 1% and a BWL [12] of 11%. For the same compound, the LCK [13] was 1.4, the inhibition in vivo at 4 mg/kg [14] was 99% and the Toxicity [15] was 2. It also gave an IC50 [16] of 15 nM, a Toxicity [17] of 0 and a BWL [18] of 5%. The inhibition in vivo at 2 mg/kg [19] was 99%, the CR [20] was 5 and the Toxicity [21] was 0. For the same compound, the LCK [22] was 5.3, the CR [23] was 8 and the CR [24] was 4. The Toxicity [25] was 0.
